The results in this text go back to ChEMBL document CHEMBL2375244 (J Med Chem, 2013).

Test [1] can be described thus: Cytotoxicity against human RPMI18226 cells after 72 hrs by resazurin/resorufin-based fluorescence assay. It counts as functional, cell-based. Particulars: RPMI18226, 72 h.
A short description of test [2]: Cytotoxicity against human NCI-H929 cells after 72 hrs by resazurin/resorufin-based fluorescence assay. Type of test: functional, cell-based. Particulars: NCI-H929, 72 h.
Test [3] has as its system MCF7. Put plainly: Cytotoxicity against human MCF7 cells after 72 hrs by resazurin/resorufin-based fluorescence assay. Type of test: functional, cell-based. The settings on record: MCF7, 72 h.
Test [4] concerns HOS-TE85. Put plainly: Cytotoxicity against human MNNG-HOS cells after 72 hrs by resazurin/resorufin-based fluorescence assay. Type of test: functional, cell-based. The settings on record: HOS-TE85, 72 h.
In test [5] the test system is MDA-MB-468. Put plainly: Cytotoxicity against human MDA-MB-468 cells after 72 hrs by MTT assay. It counts as functional, cell-based. The settings on record: MDA-MB-468, 72 h. The essentials:
(§1)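 Cells kept in RPMI or DMEM with 10% FBS at 37 °C, 5% CO₂ and allowed to attach overnight; 72 h with increasing inhibitor concentrations; then 1 mg/mL MTT for 3 h, DMSO solubilisation, OD read at 540 nm. Testis lines had culture conditions adapted to them. Dose-response in triplicate, 9 concentrations between 0.02 and 100 μM, averaged.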

Test [6] has as its system SK-BR-3. The test can be described thus: Cytotoxicity against human SK-BR-3 cells after 72 hrs by resazurin/resorufin-based fluorescence assay. The settings on record: SK-BR-3, 72 h. Type of test: functional, cell-based. The method in brief: (§2)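 CellTiter-Blue viability: 1200 cells per well seeded, incubated overnight at 37 °C, 5% CO₂; drugs serially diluted 2:3 in medium, four replicate wells per concentration plus four diluent-only control wells; 72 h exposure; resazurin reduction to resorufin read by fluorescence (579 nm ex/584 nm em). IC50 is the average of three data sets, each using nine concentrations between 0.004 μM and 12.5 μM.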

In test [7] the test system is T47D. The test can be described thus: Cytotoxicity against human T47D cells after 72 hrs by resazurin/resorufin-based fluorescence assay. It counts as functional, cell-based.
The subject of test [8] is SW872. Put plainly: Cytotoxicity against human SW872 cells after 72 hrs by resazurin/resorufin-based fluorescence assay. It counts as functional, cell-based. Particulars: SW872, 72 h.
Test [9] relates to U-266. The test can be described thus: Cytotoxicity against human U266 cells after 72 hrs by resazurin/resorufin-based fluorescence assay. It counts as functional, cell-based. The settings on record: U-266, 72 h.
The test system of test [10] is SK-ES1. Put plainly: Cytotoxicity against human SK-ES-1 cells after 72 hrs by resazurin/resorufin-based fluorescence assay. It counts as functional, cell-based. The settings on record: SK-ES1, 72 h.
A short description of test [11]: Cytotoxicity against human MDA-MB-436 cells after 72 hrs by resazurin/resorufin-based fluorescence assay. Type of test: functional, cell-based. Particulars: MDA-MB-436, 72 h.
Test [12] deals with A673. The test can be described thus: Cytotoxicity against human A673 cells after 72 hrs by resazurin/resorufin-based fluorescence assay. It counts as functional, cell-based. The settings on record: A673, 72 h.
Test [13] has as its target T1, CDK2/Cyclin A2 (Homo sapiens, UniProt P24941). The test can be described thus: Inhibition of human CDK2/Cyclin A2 using PKTPKKAKKL as substrate by PK/LDH spectrophotometric analysis. It counts as protein-complex assay.
For test [14], the system named is BT-549. The test can be described thus: Cytotoxicity against human BT549 cells after 72 hrs by resazurin/resorufin-based fluorescence assay. Type of test: functional, cell-based. Particulars: BT-549, 72 h. The method in brief: as §2
Test [15] deals with MDA-MB-231. Put plainly: Cytotoxicity against human MDA-MB-231 cells after 72 hrs by resazurin/resorufin-based fluorescence assay. It counts as functional, cell-based. Particulars: MDA-MB-231, 72 h.
A short description of test [16]: Cytotoxicity against mouse GC-1 cells after 72 hrs by MTT assay. Type of test: functional, cell-based. Particulars: GC-1, 72 h. The essentials:
as §1

In test [17] the target is T1, CDK2/Cyclin A2. Put plainly: Inhibition of human CDK2/Cyclin A2 using PKTPKKAKKL as substrate by fluorescence assay. It counts as protein-complex assay.
Test [18] in a line: Cytotoxicity against mouse TM4 cells after 72 hrs by MTT assay. It counts as functional, cell-based. The settings on record: TM4, 72 h. The method in brief: as §1
Test [19] deals with SK-UT-1. Put plainly: Cytotoxicity against human SK-UT-1 cells after 72 hrs by resazurin/resorufin-based fluorescence assay. Type of test: functional, cell-based. The settings on record: SK-UT-1, 72 h.
Test [20] in a line: Cytotoxicity against mouse GC-2 cells after 72 hrs by MTT assay. Type of test: functional, cell-based. The settings on record: GC-2, 72 h. The essentials:
as §1

The test system of test [21] is A673. The test can be described thus: Induction of apoptosis in human A673 cells assessed as caspase-3 activation after 24 hrs by luminescence assay. It counts as functional, cell-based. The settings on record: A673, 24 h. The essentials:
(§3)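 Caspase-3/7 activation measured with a Caspase-Glo 3/7 luminescent assay. Cells were plated as for the high-throughput viability assay and exposed for 24 h to serial dilutions. EC50 was obtained from the dose-response.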

The target of test [22] is T1, CDK2/Cyclin A2. Put plainly: Inhibition of human CDK2/Cyclin A2 using PKTPKKAKKL as substrate by P33-radiolabeled assay. Type of test: protein-complex assay. The essentials: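 Radiometric (P33) kinase assay run by a contract lab on CDK–cyclin complexes. Inhibitor tested in duplicate at 0.05 nM to 1000 nM with ATP at 10 μM. […] For the in-house assays, IC50 was obtained by Hill-equation fitting.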

Test [23] concerns A673. The test can be described thus: Induction of apoptosis in human A673 cells assessed as caspase-3 activation at 0.05 uM to 5 uM after 24 hrs by luminescence assay relative to control. It counts as functional. The essentials:
as §3

Test [24] has as its system NCI-H929. The test can be described thus: Induction of apoptosis in human NCI-H929 cells assessed as increase in cleaved caspase-3 level at 0.005 uM after 24 hrs by FACS flow cytometric analysis relative to control. Type of test: functional. The essentials: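 Active caspase-3 was detected with a FITC-labelled monoclonal antibody by flow cytometry, and the percentage of cells with raised cleaved caspase-3 is reported. Triplicate experiments.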

Take `Nc1nc(Nc2ccc(S(N)(=O)=O)cc2)sc1C(=O)c1ccc2ccccc2c1`: the IC50 in [1] was above 10000 nM; in [2], 4300 nM; in test [3], 5900 nM; in test [4] it was 9700 nM; in [5], 5500 nM; in test [6] it was 6100 nM. Also, the IC50 in test [7] is 4500 nM; in test [8] it was above 10000 nM; in test [9], 7900 nM; in [10], 4800 nM; in test [11] it was 5300 nM; in [12] it was 3700 nM. Further, the IC50 in test [13] is 82000 nM; in test [14], above 10000 nM; in test [15], above 10000 nM.

On to `Nc1nc(Nc2ccc(S(N)(=O)=O)cc2)sc1C(=O)c1cccc(F)c1`, for which the 50% inhibitory concentration (IC50) in [1] was 6800 nM; in test [16] it was 6400 nM; in test [2], 1000 nM; in [3], 1300 nM; in test [4], 2200 nM; in test [5], 800 nM. For the same compound, the IC50 was 1200 nM in test [6]; 980 nM in [7]; 3100 nM in test [8]; 50 nM in test [17]; 4800 nM in test [18]; 1600 nM in test [19]. The concentration for half-maximal inhibition (IC50) was 3900 nM in test [20]; 1500 nM in test [9]; 1100 nM in [10]; 1300 nM in test [11]; 450 nM in [12]; above 10000 nM in test [14]. The compound further gave a half-maximal inhibitory concentration (IC50) in test [15] of 1200 nM.

For the compound `COc1cccc2c1C(=O)c1c(O)c3c(c(O)c1C2=O)C[C@@](O)(C(=O)CO)C[C@@H]3O[C@H]1C[C@H](N)[C@H](O)[C@H](C)O1` [DOXORUBICIN], the IC50 was found to be 270 nM in test [1]; 65 nM in test [2]; 590 nM in test [4]; 90 nM in [6]; 140 nM in test [8]; 76 nM in test [19]. In addition, the half-inhibitory concentration (IC50) in test [9] is 670 nM; in test [10] it was 42 nM; in [14] it was 110 nM. In test [21], the concentration for a half-maximal effect (EC50) worked out at 390 nM.

Turning to `Nc1nc(Nc2ccc(S(N)(=O)=O)cc2)sc1C(=O)c1cccnc1`, the IC50 in test [16] is 20000 nM; in test [5], 2800 nM; in [17] it was 20 nM; in [18], 13000 nM; in test [20], above 30000 nM; in [22] it was 0.9 nM.

`CCc1cnn2c(NCc3ccc[n+]([O-])c3)cc(N3CCCC[C@H]3CCO)nc12` [DINACICLIB]: the Activity in [23] is 280%; in test [24] it was 63%. Further, the half-maximal inhibitory concentration (IC50) in test [6] is below 5 nM; in [11], below 5 nM; in [14] it was above 10000 nM; in [15] it was below 5 nM.
